Reference: ChEMBL document CHEMBL4400511, “Benzothiopyranoindole- and pyridothiopyranoindole-based antiproliferative agents targeting topoisomerases” (2019)
Calls of active or inactive are those of the source. The calls are words filed in the database; no cut-off is given here.

Assays:
[1] = target: T1, DNA topoisomerase 1 (Homo sapiens) (UniProt P11387); test: Poison activity at recombinant human topoisomerase-1 assessed as stabilization of covalent topo-1-DNA cleavage complex by measuring nicked DNA formation at 0.5 to 50 uM using supercoiled pBR322 DNA as substrate after 60 mins by agarose gel electrophoresis method
T1 sequence (whole entry): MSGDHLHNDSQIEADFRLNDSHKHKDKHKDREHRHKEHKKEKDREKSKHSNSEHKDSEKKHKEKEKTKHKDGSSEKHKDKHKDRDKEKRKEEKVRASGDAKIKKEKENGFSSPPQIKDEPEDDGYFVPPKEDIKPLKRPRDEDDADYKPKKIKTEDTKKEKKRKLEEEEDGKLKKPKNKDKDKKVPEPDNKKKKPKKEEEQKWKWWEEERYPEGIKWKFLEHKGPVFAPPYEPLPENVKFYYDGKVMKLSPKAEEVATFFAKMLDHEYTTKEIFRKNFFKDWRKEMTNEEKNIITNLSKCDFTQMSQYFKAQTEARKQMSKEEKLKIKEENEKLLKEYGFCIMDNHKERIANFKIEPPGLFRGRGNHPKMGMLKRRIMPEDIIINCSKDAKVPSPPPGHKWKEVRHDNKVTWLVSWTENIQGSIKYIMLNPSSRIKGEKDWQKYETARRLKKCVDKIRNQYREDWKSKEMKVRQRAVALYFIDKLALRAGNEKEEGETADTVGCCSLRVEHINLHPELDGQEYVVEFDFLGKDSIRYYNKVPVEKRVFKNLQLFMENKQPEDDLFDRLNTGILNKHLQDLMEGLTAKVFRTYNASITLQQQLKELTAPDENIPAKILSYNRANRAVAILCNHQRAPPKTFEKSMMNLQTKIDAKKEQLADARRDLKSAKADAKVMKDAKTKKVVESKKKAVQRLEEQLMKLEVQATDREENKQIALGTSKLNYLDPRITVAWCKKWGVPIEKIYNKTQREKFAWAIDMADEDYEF
Method in brief: (§1)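 Cleavable-complex assay: supercoiled pBR322 DNA was incubated with Topo I, with or without compound at a series of µM concentrations. Nicked DNA formation marks covalent complex stabilisation. Reference is 0.5 µM camptothecin.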

[2] = target: T1, DNA topoisomerase 1 (Homo sapiens); test: Inhibition of recombinant human topoisomerase 1 assessed as decrease in relaxation of supercoiled pBR322 DNA after 60 mins by ethidium bromide staining based agarose gel electrophoresis method
Method in brief: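 Human recombinant Topo I was incubated with supercoiled pBR322 DNA, with or without compound at a series of µM concentrations. Read-out is the number of relaxed topoisomers formed.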

HeLa [3] = test: Induction of apoptosis in human HeLa cells assessed as early apoptotic cells at 80 uM after 18 hrs by Annexin-V-FITC/propidium iodide staining based flow cytometric analysis (reference value: 5.6%); assay type: functional
Method in brief: (§2)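 HeLa cells were incubated 18 h without compound (control) or at 20 and 80 µM. They were stained with FITC-annexin V and propidium iodide and analysed by dual-parameter flow cytometry. Cells were scored as viable, early apoptotic, late apoptotic or necrotic.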

Salmon testes DNA = test: Binding affinity to salmon DNA at compound to DNA ratio of 0.02 to 0.04 by linear flow dichroism analysis; assay type: nucleic-acid assay; conditions: Salmonidae
HeLa [4] = test: Induction of apoptosis in human HeLa cells assessed as necrotic cells at 20 uM after 18 hrs by Annexin-V-FITC/propidium iodide staining based flow cytometric analysis (reference value: 0.7%); assay type: functional; method in brief: as §2
MSTO-211H = test: Growth inhibition in human MSTO-211H cells after 72 hrs by trypan blue dye-based assay; assay type: functional
Method in brief: (§3)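 Three human tumour lines were used: HeLa (cervix adenocarcinoma), A-431 (epidermoid/squamous carcinoma) and MSTO-211H (biphasic mesothelioma). GI50 is the µM concentration giving 50% cell death relative to the untreated control culture. Ellipticine was run as reference.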

[5] = target: T1, DNA topoisomerase 1 (Homo sapiens); test: Poison activity at recombinant human topoisomerase-1 assessed as stabilization of covalent topo-1-DNA cleavage complex by measuring nicked DNA formation using supercoiled pBR322 DNA as substrate after 60 mins by agarose gel electrophoresis method; method in brief: as §1
[6] = target: DNA topoisomerase 2-alpha (Homo sapiens) (UniProt P11388); test: Inhibition of recombinant human topoisomerase 2alpha assessed as decrease in relaxation of supercoiled pBR322 DNA after 60 mins by ethidium bromide staining based agarose gel electrophoresis method
DNA topoisomerase 2-alpha (Homo sapiens), sequence (P11388 whole entry): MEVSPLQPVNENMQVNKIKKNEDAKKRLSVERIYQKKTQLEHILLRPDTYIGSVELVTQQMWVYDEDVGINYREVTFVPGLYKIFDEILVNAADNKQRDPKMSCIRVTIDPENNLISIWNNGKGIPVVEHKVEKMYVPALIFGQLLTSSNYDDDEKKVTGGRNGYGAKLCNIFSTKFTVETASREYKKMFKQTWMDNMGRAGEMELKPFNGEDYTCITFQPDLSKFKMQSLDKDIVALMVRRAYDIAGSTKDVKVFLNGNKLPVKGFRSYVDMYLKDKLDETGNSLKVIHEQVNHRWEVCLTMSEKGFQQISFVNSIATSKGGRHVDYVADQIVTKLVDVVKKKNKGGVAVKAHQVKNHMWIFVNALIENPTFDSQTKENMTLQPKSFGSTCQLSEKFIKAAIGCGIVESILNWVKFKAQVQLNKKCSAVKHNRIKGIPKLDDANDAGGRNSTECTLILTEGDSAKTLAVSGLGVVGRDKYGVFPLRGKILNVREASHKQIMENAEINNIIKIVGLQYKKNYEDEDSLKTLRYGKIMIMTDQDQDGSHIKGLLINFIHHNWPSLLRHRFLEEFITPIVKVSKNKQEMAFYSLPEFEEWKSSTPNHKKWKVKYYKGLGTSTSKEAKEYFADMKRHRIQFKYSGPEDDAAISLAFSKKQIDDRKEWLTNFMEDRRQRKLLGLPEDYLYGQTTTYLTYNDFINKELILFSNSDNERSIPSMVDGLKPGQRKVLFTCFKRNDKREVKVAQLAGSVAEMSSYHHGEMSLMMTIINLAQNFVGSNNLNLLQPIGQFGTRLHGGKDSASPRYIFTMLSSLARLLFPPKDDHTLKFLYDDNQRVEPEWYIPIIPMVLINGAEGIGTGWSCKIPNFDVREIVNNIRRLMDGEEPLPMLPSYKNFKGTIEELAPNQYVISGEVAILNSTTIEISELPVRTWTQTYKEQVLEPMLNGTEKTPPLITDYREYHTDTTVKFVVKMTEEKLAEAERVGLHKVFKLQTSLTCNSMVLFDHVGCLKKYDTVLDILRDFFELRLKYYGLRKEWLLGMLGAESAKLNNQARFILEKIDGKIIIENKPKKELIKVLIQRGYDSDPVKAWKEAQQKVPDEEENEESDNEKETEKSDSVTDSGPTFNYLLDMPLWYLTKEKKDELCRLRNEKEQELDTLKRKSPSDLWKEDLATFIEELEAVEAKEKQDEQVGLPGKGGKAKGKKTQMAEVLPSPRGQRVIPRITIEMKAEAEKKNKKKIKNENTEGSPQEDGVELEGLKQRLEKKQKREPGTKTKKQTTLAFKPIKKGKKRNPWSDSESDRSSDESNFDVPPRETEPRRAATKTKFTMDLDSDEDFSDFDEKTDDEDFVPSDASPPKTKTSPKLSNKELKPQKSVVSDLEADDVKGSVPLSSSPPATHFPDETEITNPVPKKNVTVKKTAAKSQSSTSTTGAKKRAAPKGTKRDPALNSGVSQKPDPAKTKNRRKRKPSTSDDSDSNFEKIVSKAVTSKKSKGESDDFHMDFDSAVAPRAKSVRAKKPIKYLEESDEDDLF
Method in brief: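 Topo II was incubated with supercoiled pBR322 DNA, with or without compound at a series of µM concentrations. Read-out is topoisomer formation from supercoiled DNA on a gel. Reference is 10 µM m-AMSA.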

HeLa [7] = test: Growth inhibition in human HeLa cells after 72 hrs by trypan blue dye-based assay; assay type: functional; method in brief: as §3
A-431 = test: Growth inhibition in human A431 cells after 72 hrs by trypan blue dye-based assay; assay type: functional; conditions: A-431, 72 h; method in brief: as §3
HeLa [8] = test: Induction of apoptosis in human HeLa cells assessed as early apoptotic cells at 20 uM after 18 hrs by Annexin-V-FITC/propidium iodide staining based flow cytometric analysis (reference value: 5.6%); assay type: functional; method in brief: as §2
HeLa [9] = test: Induction of apoptosis in human HeLa cells assessed as late apoptotic cells at 80 uM after 18 hrs by Annexin-V-FITC/propidium iodide staining based flow cytometric analysis (reference value: 2.2%); assay type: functional; method in brief: as §2
HeLa [10] = test: Induction of apoptosis in human HeLa cells assessed as viable cells at 80 uM after 18 hrs by Annexin-V-FITC/propidium iodide staining based flow cytometric analysis (reference value: 91.6%); assay type: functional; conditions: read-out: Activity; method in brief: as §2
HeLa [11] = test: Induction of apoptosis in human HeLa cells assessed as late apoptotic cells at 20 uM after 18 hrs by Annexin-V-FITC/propidium iodide staining based flow cytometric analysis (reference value: 2.2%); assay type: functional; method in brief: as §2
[12] = target: DNA topoisomerase 2-alpha (Homo sapiens) (UniProt P11388); test: Poison activity at recombinant human topoisomerase-2 assessed as stabilization of covalent topo-2-DNA cleavage complex by measuring linear DNA formation up to 50 uM using supercoiled pBR322 DNA as substrate after 60 mins by agarose gel electrophoresis method
Method in brief: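 Cleavable-complex assay: supercoiled pBR322 DNA was incubated with Topo II, with or without compound at a series of µM concentrations. Enzyme-mediated linear DNA marks cleavage-complex stabilisation. Reference poison is 10 µM m-AMSA.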

HeLa [13] = test: Induction of apoptosis in human HeLa cells assessed as viable cells at 20 uM after 18 hrs by Annexin-V-FITC/propidium iodide staining based flow cytometric analysis (reference value: 91.6%); assay type: functional; conditions: read-out: Activity; method in brief: as §2
HeLa [14] = test: Induction of apoptosis in human HeLa cells assessed as necrotic cells at 80 uM after 18 hrs by Annexin-V-FITC/propidium iodide staining based flow cytometric analysis (reference value: 0.7%); assay type: functional; method in brief: as §2

inhibition [2]: Dose-dependent effect
Activity (Salmon testes DNA): Active
inhibition [6]: Dose-dependent effect
GI50 (HeLa [7]): 820 nM
GI50 (A-431): 330 nM
Compound: COc1cc2c3sc4ccccc4c(=O)c3n(CCN(C)C)c2cc1OC
Activity [1]: Active
Activity (HeLa [3]): 31.5%
Activity (HeLa [4]): 2%
GI50 (MSTO-211H): 310 nM
Activity [5]: Dose-dependent effect
Activity (HeLa [8]): 8.6%
Activity (HeLa [9]): 17%
viability at 80 µM (HeLa [10]): 43.8%
Activity (HeLa [11]): 2.7%
Activity [12]: inactive
viability at 20 µM (HeLa [13]): 86.7%
Activity (HeLa [14]): 7.7%
